Data published in the RNAGym collection of RNA variant scans (doi:10.1126/science.aae0568).
This sample holds only a part of the variants without activity.

B1: tRNA (parent)
chain: GUUCCGUUGGCGUAAUGGUAACGCGUCUCCCUCCUAAGGAGAAGACUGCGGGUUCGAGUCCCGUACGGAACG

Variants of: B1
Assay: yeast fitness relative to wild type (ratio to wild type); higher = fitter; tRNA-Arg(CCU), competitive growth, 37 C, YPD
In short: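 The tRNA-Arg(CCU) gene variants were made by chemical synthesis with a 3% per-site mutation rate at 69 sites and inserted at the native genomic locus of Saccharomyces cerevisiae. After pooling, the strains were competed in YPD at 37°C for 24 hours in six parallel replicates. Gene amplicons from the start population and each end population were read by 100-nucleotide paired-end sequencing, and Darwinian fitness relative to wild type was taken from genotype frequency changes. Genotypes needed ≥ 100 starting reads, and estimates < 0.5 were set to 0.5.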

| Variant | yeast fitness |
| --- | --- |
| G17A C24G C27G A69C | ≤ 0.5 |
| A42U C62G G63C A65U | ≤ 0.5 |
| C5G A21C | 0.636 |
| C27U C34G | 0.698 |
| C22U C24A A42U C61U | 0.562 |
| G9C G68A | 0.763 |
| G18U A36C G67C | ≤ 0.5 |
| C4U C27G A45C C55U C66A | ≤ 0.5 |
| A14U C24U C34U C49G | ≤ 0.5 |
| U2A C11G G25A A40U C49A C55U | ≤ 0.5 |
| A45U G51C | 0.538 |
| A15G C24U C29U C30G U35G C66U | ≤ 0.5 |
| C49A G50A C62U | 0.637 |
| U13A C30U C34U A42G G63A | ≤ 0.5 |
| G6A C11G A21G C24A G52A C60A A69G | ≤ 0.5 |
| C11U G51A C61G | ≤ 0.5 |
| U13A A15G A21C C22G C30G A37U | 0.636 |
| A21G G23A C31U G63C A69U | ≤ 0.5 |
| C4U A70U | 1.02 |
| C24U C30G C61U A65U C66U | ≤ 0.5 |
| C22U C27U A42U A43U U47C | ≤ 0.5 |
| U28A C31G U35C C60U C61U | ≤ 0.5 |
| C22U C24G U35C G56C | ≤ 0.5 |
| C5G A21C G39A | ≤ 0.5 |

| Variant | yeast fitness |
| --- | --- |
| U2G C5U C31G | 0.583 |
| G9A U28C C55G C62G | ≤ 0.5 |
| C11U A20C A69C | 0.627 |
| U13A G41C A42G G67A | ≤ 0.5 |
| U3C C22U C31U | 0.691 |
| U2C A42G A45C C61G | ≤ 0.5 |
| G9C G23C C30G G44A G58C G63A A70G | ≤ 0.5 |
| C24G U64C | 0.567 |
| C5U A14G U26C C30U A42C C61U | ≤ 0.5 |
| C31U G44C A69C | 0.585 |
| U2A U3A U26A A57U C62G C66U | ≤ 0.5 |
| G17A C22A | 0.645 |
| C11G U16A C24U G50C C66U | ≤ 0.5 |
| C27G G41C G68C | 0.626 |
| G10C C11U C30G G48A U54A G68U | ≤ 0.5 |
| C4G U16C C27G A40G G48A A57C | 0.572 |
| G41A G63A A70C | 0.753 |
| U32C C66U | 0.966 |
| G6A G23C C49G G50A U53G A57G | ≤ 0.5 |
| U2G C4A U16C C61G G68C | ≤ 0.5 |
| G6A G44C | 0.799 |
| C22G C27G C29G C34A A43U A65U | ≤ 0.5 |
| G6U G44C G56C | ≤ 0.5 |
| C30A A45U | 0.997 |

| Variant | yeast fitness |
| --- | --- |
| C5U G17C G52A | 0.61 |
| A36U U47G C61A A70U | ≤ 0.5 |
| C4U G10C U35C G41A C49U | ≤ 0.5 |
| G9A G56C | 0.563 |
| U3A A40G | 0.888 |
| U2A G17C A57C G63C C66U | ≤ 0.5 |
| C29A G56C | ≤ 0.5 |
| C4U G10A C24U G67A | 0.751 |
| U2A C30A C61U | ≤ 0.5 |
| G10C A14U C62U G67U | ≤ 0.5 |
| A15U C22G | 0.67 |
| C4U C11G C34U U53C | ≤ 0.5 |
| C4G U35G A43C U47C | ≤ 0.5 |
| U3A A21G | 0.926 |
| C27A C66A | 0.565 |
| C5G U47G | 0.611 |
| A20G A36U A42G G58A | ≤ 0.5 |
| C11A A43U C46U U47G | 0.565 |
| U2C A37U A43U | 0.568 |
| C24U C31A C49U A57C | ≤ 0.5 |
| C33G C62G | 0.597 |
| A14C A45C | 0.702 |
| G9C C30U | 0.628 |
| C27U A36C G56C G68A A70U | ≤ 0.5 |

| Variant | yeast fitness |
| --- | --- |
| C5A A40U A65U | 0.636 |
| U7C C11G U32G C61U | 0.59 |
| G23C C34U A36U C49A C66U | ≤ 0.5 |
| G6C C24G C30G | ≤ 0.5 |
| U8C G9A U59A A70G | ≤ 0.5 |
| C34U U64A | 0.597 |
| A14U U16G U19A | ≤ 0.5 |
| G18A G23A C33A A65C | 0.624 |
| C29A C33U C62A A69C | ≤ 0.5 |
| U19A A42G G68U | ≤ 0.5 |
| A14G C24A U26A C27G U32C C60U | ≤ 0.5 |
| U2G G44C C60U A69G | ≤ 0.5 |
| C4U C49U C61G | 0.594 |
| A21U C31U G52A A69G | 0.706 |
| U32G G67A | 0.643 |
| G9A A70U | 0.875 |
| A14C G39C | 0.575 |
| A20C G25C C29U | ≤ 0.5 |
| C30G C49U U64A | 0.702 |
| U16G C31A | 0.985 |
| G10A A14G C33U | ≤ 0.5 |
| C5G A15G U16A A20G U28A C30A C33A A36U G50A C66U | ≤ 0.5 |
| C4U A15G C27U G41A | ≤ 0.5 |
| A37C A45G | 0.818 |

| Variant | yeast fitness |
| --- | --- |
| A14C C24G U26A A36G A40U A43U | ≤ 0.5 |
| A43G U53A U54C | ≤ 0.5 |
| G6C U8C U54C G58A | ≤ 0.5 |
| C5U U26A A43U | 0.715 |
| C4G U7C A14C C30U A40U C49U | ≤ 0.5 |
| C24U C55G C66A | ≤ 0.5 |
| G51A C62G C66U | ≤ 0.5 |
| U3G U13A | 1.1 |
| A37U U47C U53G A69U | ≤ 0.5 |
| U3C U26G C33A C61U | ≤ 0.5 |
| A15U C24G C30U A57U A69C | ≤ 0.5 |
| C11G U28C C34U G44C G50C U53C | ≤ 0.5 |
| U19C G25C | 1.04 |
| G6A C34G A37G U64C | ≤ 0.5 |
| G9C C24U C30G G51A C60U A69C | ≤ 0.5 |
| U2C G12C C49U A65G | ≤ 0.5 |
| A20C C22U U26C C46G C49U A69C | ≤ 0.5 |
| C22U G39C C62U | 0.51 |
| G18A A36C U64A | 0.575 |
| A15U G25C A57G | ≤ 0.5 |
| C30A A45C C46U | 0.613 |
| A14G U28C A40U | 0.691 |
| G9A A43C C62G | ≤ 0.5 |
| C4G U32C G63C | 0.605 |

| Variant | yeast fitness |
| --- | --- |
| C22A C29U C66G | ≤ 0.5 |
| C33G C61A C66U | 0.583 |
| U26C C27G C60U | ≤ 0.5 |
| C29G U35G C61U | 0.552 |
| C5U C46G C62U | 0.697 |
| A14U A20U C66U G67A | ≤ 0.5 |
| U13A G23C A70C | 0.667 |
| U7G G23A A36U G39C | ≤ 0.5 |
| G23C C60G | ≤ 0.5 |
| U32A U47C | 0.826 |
| A45G C55G | 0.562 |
| U26A U35C A45U A65C | ≤ 0.5 |
| U3A A57C | 0.714 |
| G9A U13A A15G C27U | ≤ 0.5 |
| C22U C30U U47C U54A | ≤ 0.5 |
| C24U A42U A43U | 1.02 |
| C22A U47A A65G | 0.573 |
| A37C G63A | 0.612 |
| C11G A36G | 0.692 |
| C4G A21U A36C C61A | 0.615 |
| C27A C49A | 0.749 |
| C29G A40U C61U C66U | ≤ 0.5 |
| U2A U7C G17C C29A A45U U59C | 0.902 |
| C4A C5U A36G A42C | ≤ 0.5 |

| Variant | yeast fitness |
| --- | --- |
| A14C G25C A45G G48A | 0.534 |
| U26C C33U C55U C60U | ≤ 0.5 |
| A14C A15C | 0.518 |
| A20C G38C G63A A70C | ≤ 0.5 |
| A42C C62A C66G | ≤ 0.5 |
| A14G G25C C31U | 0.692 |
| A15G A45U C49U C60G | ≤ 0.5 |
| A15C U19C A37C G51A C60A | 0.557 |
| U19C A20C C31G C49G | ≤ 0.5 |
| C11A A42U | 0.724 |
| U2G C31G U35A A45U | ≤ 0.5 |
| A43U U53A A69C | 0.614 |
| U2A G63C | 0.673 |
| C4A C24G C62U A69C | 0.567 |
| U8C A14C C30G | ≤ 0.5 |
| C31A C61G G68C | ≤ 0.5 |
| G12C G17A A20U C34A G41C | ≤ 0.5 |
| C11G C30U U35A U53G A70C | ≤ 0.5 |
| G10C A69U | 0.661 |
| A15G C30U | 0.894 |
| A20U U35A G38A | 0.613 |
| C29G C33U A45U | ≤ 0.5 |
| U2C A20C A65U | 0.641 |
